Activity calls are given as the source filed them.
Assays:
Mus musculus [1] = organism: Mus musculus; assay: Anticonvulsant activity in mice using MES seizure test; determined at time of peak effect (0.5 hr); assay type: functional
How it was run: (§1)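 Mice were injected at 30, 100, 300 and 600 mg/kg, four per dose, and tested at 30 min and 4 h. Protection means abolition of the hindlimb tonic extensor component of the maximal electroshock seizure (60 Hz alternating current, 50 mA, 0.2 s, corneal electrodes). ED50 was estimated graphically. Confirmed values carry Litchfield-Wilcoxon 95% confidence limits.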

Mus musculus [2] = assay: Anticonvulsant activity in mice using sc Met seizure test;NA means inactive.; assay type: functional, organism-based
How it was run: (§2)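 Mice were dosed at 30, 100, 300 and 600 mg/kg, four per dose, and tested at 30 min and 4 h. Pentylenetetrazol was then given subcutaneously at its CD99. Protection means absence of even a threshold seizure (one clonic spasm of 5 s). ED50 was estimated graphically, some at peak-effect time or 4 h. Litchfield-Wilcoxon 95% limits apply where confirmed.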

Mus musculus [3] = organism: Mus musculus; assay: Anticonvulsant activity expressed as toxic dose in rotarod test (0.5 hr) in mice;NA means inactive.; assay type: ADME, organism-based; details: in vivo
How it was run: (§3)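 Mice, rotorod test of acute neurotoxicity at 0.5 h. Doses 30, 100, 300 and 600 mg/kg, four animals per dose, with positives assessed by four more observations. Median neurotoxic dose (TD50) was estimated graphically from combined ADD and in-house screening. Where confirmed by further ADD testing, 95% confidence limits were calculated by Litchfield-Wilcoxon.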

Mus musculus [4] = assay: Anticonvulsant activity in mice using sc Met seizure test.; assay type: functional; how it was run: as §2
[5] = Anticonvulsant activity expressed as toxic dose in rotarod test (0.5 hr) in mice; assay type: toxicity, organism-based; details: mouse, in vivo
How it was run: (§4)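 Acute neurotoxicity in mice by rotorod test after injection at 30, 100, 300 and 600 mg/kg, read at 30 min and 4 h, four animals per dose. TD50 is the median neurotoxic dose, estimated graphically; where confidence limits are given they are 95% limits by the Litchfield-Wilcoxon method from additional ADD testing.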

Mus musculus [6] = organism: Mus musculus; assay: Anticonvulsant activity in mice using MES seizure test;NA means inactive.; assay type: functional, organism-based; how it was run: as §1
Mus musculus [7] = organism: Mus musculus; assay: Anticonvulsant activity in mice using MES seizure test.; assay type: functional; how it was run: as §1
Mus musculus [8] = assay: Anticonvulsant activity expressed as toxic dose in rotarod test (0.5 hr) in mice;4 out of 4 mice died at 600 mg/kg; wild running and tonic extension convulsion at 300 mg/kg;NA means inactive.; assay type: ADME, organism-based; details: in vivo; how it was run: as §3
Mus musculus [9] = organism: Mus musculus; assay: Anticonvulsant activity in mice using MES seizure test;Activity determined at time of peak effect (0.5 hr) and value ranges from (48-56).; assay type: functional; how it was run: as §1
[10] = Anticonvulsant activity expressed as toxic dose in rotarod test (0.5 hr) in mice;Activity determined at time of peak effect (0.5 hr) and value ranges from(47-65).; assay type: ADME, organism-based; details: mouse, in vivo; how it was run: as §3
[11] = Anticonvulsant activity expressed as toxic dose in rotarod test (0.5 hr) in mice;Activity determined at time of peak effect (0.5 hr); assay type: ADME, organism-based; details: mouse, in vivo; how it was run: as §4
Mus musculus [12] = assay: Anticonvulsant activity in mice using MES seizure test;Compound is neurotoxic at 100 mg/kg.; assay type: functional, organism-based; set-up: dose 100 mg/kg
Mus musculus [13] = assay: Anticonvulsant activity in mice using sc Met seizure test;Activity determined at 4h.; assay type: functional
How it was run: (§5)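 Subcutaneous pentylenetetrazol at the CD99 convulsant dose was given to mice pretreated at 30–600 mg/kg, four per dose, with tests at 30 min and 4 h. Protection is the absence of even a threshold seizure (one clonic spasm episode of 5 s). ED50 is estimated graphically or determined at the time of peak effect; 95% limits are by Litchfield-Wilcoxon.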

Mus musculus [14] = assay: Anticonvulsant activity in mice using sc Met seizure test;Activity determined at time of peak effect (0.5 hr) and value ranges from(12-20).; assay type: functional; how it was run: as §5
[15] = Anticonvulsant activity expressed as toxic dose in rotarod test (0.5 hr) in mice;Value ranges from(36-43).; assay type: ADME, organism-based; details: mouse, in vivo; how it was run: as §4
Mus musculus [16] = organism: Mus musculus; assay: Anticonvulsant activity in mice using MES seizure test;Activity determined at time of peak effect (0.5 hr) and value ranges from(48-55); assay type: functional
Mus musculus [17] = assay: Anticonvulsant activity in mice using MES seizure test;Compound is neurotoxic at 300 mg/kg dose.; assay type: functional, organism-based; set-up: dose 300 mg/kg
Mus musculus [18] = assay: Anticonvulsant activity in mice using sc Met seizure test;Activity is determined at 4h.; assay type: functional; how it was run: as §5
Mus musculus [19] = assay: Anticonvulsant activity in mice using sc Met seizure test;Activity determined at the time of peak effect (1hr) and value ranges from (26-62).; assay type: functional; how it was run: as §5
[20] = Anticonvulsant activity expressed as toxic dose in rotarod test (0.5 hr) in mice;Activity determined at the time of peak effect (0.5 hr) and value ranges from (126-147).; assay type: ADME, organism-based; details: mouse, in vivo; how it was run: as §4
Mus musculus [21] = assay: Anticonvulsant activity in mice using sc Met seizure test;Compound is neurotoxic at 5 mg/kg.; assay type: functional, organism-based; set-up: dose 5 mg/kg
Mus musculus [22] = assay: Anticonvulsant activity in mice using MES seizure test;Compound is neurotoxic at 30 mg/kg dose.; assay type: functional, organism-based; set-up: dose 30 mg/kg

COC(=O)c1c(C)c(C)cc2c(=O)n(-c3ccccn3)c(C)nc12
ED50 (Mus musculus [1]): 52 mg/kg | ED50 (Mus musculus [2]): inactive | TD50 (Mus musculus [3]): Not Active

COC(=O)c1c(C)c(C)cc2c(=O)n(-c3cccc(F)c3)c(C)nc12
ED50 (Mus musculus [4]): 430 mg/kg | TD50 at 0.5 h [5]: 540 mg/kg | ED50 (Mus musculus [6]): inactive

COC(=O)c1c(C)c(C)cc2c(=O)n(-c3ccccc3F)c(C)nc12
TD50 at 0.5 h [5]: 280 mg/kg | ED50 (Mus musculus [2]): inactive | ED50 (Mus musculus [6]): inactive

COC(=O)c1c(C)c(C)cc2c(=O)n(-c3ccc(F)cc3)c(C)nc12
ED50 (Mus musculus [4]): 440 mg/kg | ED50 (Mus musculus [7]): 600 mg/kg | TD50 (Mus musculus [3]): Not Active

Cc1nc2cccnc2c(=O)n1-c1cccc(C(F)(F)F)c1
TD50 at 0.5 h [5]: 50 mg/kg | ED50 (Mus musculus [2]): inactive | ED50 (Mus musculus [6]): inactive

Cc1cc2c(=O)n(-c3ccccn3)c(C)nc2c(C(=O)O)c1C
TD50 (Mus musculus [8]): Not Active | ED50 (Mus musculus [2]): inactive | ED50 (Mus musculus [6]): inactive

Cc1ccccc1-n1c(C)nc2ccccc2c1=O [METHAQUALONE]
ED50 (Mus musculus [9]): 52 mg/kg | TD50 at 0.5 h [10]: 55 mg/kg

Cc1nc2cccnc2c(=O)n1-c1ccccc1C(F)(F)F
TD50 at 0.5 h [11]: 100 mg/kg | ED50 (Mus musculus [12]): inactive | ED50 (Mus musculus [13]): 100 mg/kg

Cc1cc2c(=O)n(-c3ccc(F)cc3)c(C)nc2c(C(=O)O)c1C
ED50 (Mus musculus [4]): 440 mg/kg | ED50 (Mus musculus [6]): inactive | TD50 (Mus musculus [3]): Not Active

Cc1ccccc1-n1c(C)nc2cccnc2c1=O
ED50 (Mus musculus [14]): 16.5 mg/kg | TD50 at 0.5 h [15]: 40 mg/kg | ED50 (Mus musculus [16]): 52 mg/kg

Cc1nc2cccnc2c(=O)n1-c1ccc(C(F)(F)F)cc1
ED50 (Mus musculus [17]): inactive | TD50 at 0.5 h [5]: 170 mg/kg | ED50 (Mus musculus [18]): 90 mg/kg

Cc1ccccc1-n1c(C)nc2ncccc2c1=O
ED50 (Mus musculus [17]): inactive | ED50 (Mus musculus [19]): 40 mg/kg | TD50 at 0.5 h [20]: 137 mg/kg

COC(=O)c1c(C)c(C)cc2c(=O)n(-c3ccccc3C)c(C)nc12
ED50 (Mus musculus [4]): 600 mg/kg | ED50 (Mus musculus [6]): inactive | TD50 (Mus musculus [3]): Not Active

Cc1nc2cccnc2c(=O)n1-c1ccc(Cl)cc1Cl
ED50 (Mus musculus [21]): inactive | ED50 (Mus musculus [22]): inactive
